Results taken from ChEMBL document CHEMBL1124595, “Synthesis and biological activity of 3-substituted imidazo[1,2-a]pyridines as antiulcer agents” (1989).

Columns and labels:
Format in all cases: functional
[1] = tested on: Rattus norvegicus; experiment: Antisecretory activity in gastric fistula rat when administered perorally; conditions: Stomach, po
Outline: (§1)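 Chronic gastric fistula rats dosed orally. Activity was taken as percent inhibition of gastric acid secretion. The dose giving 50% inhibition (ED50) was calculated by probit analysis.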

[2] = tested on: Rattus norvegicus; experiment: Cytoprotective activity in rats when administered 30 mg/kg perorally (Hydrochloric acid as necrotic agent); conditions: route oral
Outline: (§2)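 Food was withheld for 24 h and water for 1½–18 h. Rats were dosed orally (3–12 mL vehicle/kg) 60 min before 0.75 N HCl, 3.0 mL/kg by gavage. They were killed 60 min after insult, and the stomach was opened along the greater curvature and photographed. Lesion area score ÷4 gave mm²; group mean was compared with controls as % inhibition. Five animals per dose, standard error.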

[3] = tested on: Rattus norvegicus; experiment: Cytoprotective activity in rat when administered 30 mg/kg perorally (Ethyl alcohol as necrotic agent); conditions: route oral
Outline: as §2, with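 “100% ethanol,” for “0.75 N HCl,”, “lesser” for “greater”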

[4] = tested on: Rattus norvegicus; experiment: Cytoprotective activity in rat when administered 50 mg/kg perorally (Ethyl alcohol as necrotic agent); conditions: route oral
Outline: as §2, with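 “100% ethanol,” for “0.75 N HCl,”, “lesser” for “greater”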

[5] = tested on: Rattus norvegicus; experiment: Cytoprotective activity in rats when administered 50 mg/kg perorally (Hydrochloric acid as necrotic agent); conditions: route oral; outline: as §2
[6] = tested on: Rattus norvegicus; experiment: Cytoprotective activity in rats when administered 100 mg/kg perorally (Hydrochloric acid as necrotic agent); conditions: route oral; outline: as §2
[7] = tested on: Rattus norvegicus; experiment: Antisecretory activity in gastric fistula rat when administered per orally; conditions: Stomach, po; outline: as §1
[8] = tested on: Rattus norvegicus; experiment: Cytoprotective activity in rats when administered 50 mg/kg perorally per orally (Hydrochloric acid as necrotic agent); conditions: route oral; outline: as §2
[9] = tested on: Rattus norvegicus; experiment: Cytoprotective activity in rats when administered 0.10 mg/kg perorally per orally (Hydrochloric acid as necrotic agent); conditions: route oral; outline: as §2
[10] = tested on: Rattus norvegicus; experiment: Cytoprotective activity in rat when administered 0.25 mg/kg perorally (Ethyl alcohol as necrotic agent); conditions: route oral
Outline: as §2, with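 “100% ethanol,” for “0.75 N HCl,”, “lesser” for “greater”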

## Cc1nc2c(OCc3ccccc3)cccn2c1C(C)SCCNc1nsnc1N (configuration not stated)
[1]
  ED50: > 25 mg/kg
[2]
  inhibition in vivo at 30 mg/kg: 62%
[3]
  inhibition in vivo at 30 mg/kg: 84%

## Cc1nc2c(OCc3ccccc3)cccn2c1C(C)SCCNc1n[s+]([O-])nc1N (configuration not stated)
[1]
  ED50: > 25 mg/kg
[4]
  inhibition in vivo at 50 mg/kg: 57%
[5]
  inhibition in vivo at 50 mg/kg: 57%

## C/N=C(/NC#N)NCCSCc1c(C)nc2ccccn12
[1]
  ED50: > 25 mg/kg
[5]
  inhibition in vivo at 50 mg/kg: 60%
[3]
  inhibition in vivo at 30 mg/kg: 97%

## Cc1nc2c(OCc3ccccc3)cccn2c1CC#N
[1]
  ED50: 0.9 mg/kg
[6]
  inhibition in vivo at 100 mg/kg: 68%
[3]
  inhibition in vivo at 30 mg/kg: 90%

## Cc1nc2ccccn2c1C(C)SCCNc1nsnc1N (configuration not stated)
[1]
  ED50: > 25 mg/kg
[4]
  inhibition in vivo at 50 mg/kg: 54%
[5]
  inhibition in vivo at 50 mg/kg: 51%

## Cc1nc2ccccn2c1C(C)SCC/N=c1/c(O)c(O)c1=N (configuration not stated)
[7]
  ED50: > 25 mg/kg
[4]
  inhibition in vivo at 50 mg/kg: 7%
[8]
  inhibition in vivo at 50 mg/kg: 27%

## Cc1nc2ccccn2c1CSCCNc1nsnc1N
[1]
  ED50: > 25 mg/kg
[4]
  inhibition in vivo at 50 mg/kg: 70%
[5]
  inhibition in vivo at 50 mg/kg: 24%

## Cc1nc2ccccn2c1CSCC/N=c1/c(O)c(O)c1=N
[7]
  ED50: > 25 mg/kg
[4]
  inhibition in vivo at 50 mg/kg: 0%
[8]
  inhibition in vivo at 50 mg/kg: 34%

## Cc1nc2ccccn2c1CSCCNc1n[s+]([O-])nc1N (configuration not stated)
[1]
  ED50: > 25 mg/kg
[4]
  inhibition in vivo at 50 mg/kg: 2%

## Cc1nc2ccccn2c1C(C)SCCNc1n[s+]([O-])nc1N (configuration not stated)
[1]
  ED50: > 25 mg/kg
[4]
  inhibition in vivo at 50 mg/kg: 47%
[5]
  inhibition in vivo at 50 mg/kg: 36%

## CCCCC[C@H](O)/C=C/[C@H]1[C@H](O)CC(=O)[C@@H]1C/C=C\CCCC(=O)O [DINOPROSTONE]
[7]
  ED50: 0.83 mg/kg
[9]
  inhibition in vivo at 0.1 mg/kg: 70%
[10]
  inhibition in vivo at 0.25 mg/kg: 89%
